Type in all cases: functional
Test [1] concerns Mycosphaerella arachidis. Nature of the test: Antifungal activity against Mycosphaerella arachidis assessed as inhibition of mycelium growth at 50 mg/L at 26 degC measured after 72 hr. In short, it runs like this:
(§1)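 Mycelium growth assay on agar. 1 mL test solution (50 mg/L) was poured into a 9 cm plate with 9 mL agar medium. Controls used sterile water in its place. A 4 mm plug from the margin of an actively growing colony was placed in the centre and incubated at 26 °C. Hyphal diameter was measured over 72 h, in triplicate. Inhibition % = (control diameter − treated diameter)/control diameter.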

In test [2] the test system is Amaranthus retroflexus. Nature of the test: Herbicidal activity against Amaranthus retroflexus assessed as herbicidal damage at 1.5 kg/ha measured after postemergence treatment. Conditions: post-emergence. Put shortly:
(§2)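 Seeds were sown in 6 cm boxes of artificial mixed soil, covered with plastic film until emergence, and grown in a greenhouse. Sprays were applied right after sowing (preemergence) or after the first true leaf expanded (postemergence). Controls received the same amount of water/DMF/Tween 20. Above-ground fresh weight was taken 10 days after treatment, in triplicate, as % damage versus control.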

For test [3], the system named is Botryosphaeria berengeriana. Nature of the test: Antifungal activity against Botryosphaeria berengeriana assessed as inhibition of mycelium growth at 50 mg/L at 26 degC measured after 72 hr. Put shortly: as §1
Test [4] concerns Amaranthus retroflexus. Nature of the test: Herbicidal activity against Amaranthus retroflexus assessed as herbicidal damage at 1.5 kg/ha measured after preemergence treatment. The settings on record: pre-emergence. In short, it runs like this: as §2
For test [5], the system named is Digitaria sanguinalis. The test can be described thus: Herbicidal activity against hairy crabgrass Digitaria sanguinalis (hairy crabgrass) assessed as herbicidal damage at 1.5 kg/ha measured after preemergence treatment. The settings on record: pre-emergence. In short, it runs like this:
as §2

Test [6] relates to Digitaria sanguinalis. Nature of the test: Herbicidal activity against hairy crabgrass Digitaria sanguinalis (hairy crabgrass) assessed as herbicidal damage at 1.5 kg/ha measured after postemergence treatment. The settings on record: post-emergence. Put shortly: as §2
Test [7] relates to Cladosporium cucumerinum. The test can be described thus: Antifungal activity against Cladosporium cucumerinum assessed as inhibition of mycelium growth at 50 mg/L at 26 degC measured after 72 hr. In short, it runs like this:
as §1

The test system of test [8] is Alternaria solani. The test can be described thus: Antifungal activity against Alternaria solani assessed as inhibition of mycelium growth at 50 mg/L at 26 degC measured after 72 hr. In short, it runs like this:
as §1

Test [9] has as its system Fusarium graminearum. Nature of the test: Antifungal activity against Fusarium graminearum assessed as inhibition of mycelium growth at 50 mg/L at 26 degC measured after 72 hr. Put shortly: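 Mycelium growth test on agar plates: 1 mL test solution (50 mg/L) mixed with 9 mL agar medium; sterile water in place of test solution for controls. 4 mm inocula cut from margins of actively growing colonies, placed at plate centre, incubated at 26 °C; mycelium diameter measured over 72 h. Inhibition % from mean hyphal diameter against control. Triplicate.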

Test [10] deals with Brassica napus. The test can be described thus: Herbicidal activity against rape Brassica napus (oilseed rape) assessed as herbicidal damage at 1.5 kg/ha measured after postemergence treatment. Conditions: post-emergence. Put shortly:
as §2

In test [11] the test system is Medicago sativa. The test can be described thus: Herbicidal activity against Medicago sativa (alfalfa) assessed as herbicidal damage at 1.5 kg/ha measured after postemergence treatment. The settings on record: post-emergence. In short, it runs like this:
as §2

Test [12] concerns Medicago sativa. The test can be described thus: Herbicidal activity against Medicago sativa (alfalfa) assessed as herbicidal damage at 1.5 kg/ha measured after preemergence treatment. Conditions: pre-emergence. In short, it runs like this: as §2
Test [13] concerns Cucumis sativus. The test can be described thus: Plant growth regulatory activity in Cucumis sativus (cucumber) seed assessed as number of root at 10 mg/L at 26 degC measured after 5 days. Put shortly:
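Cucumber seeds were incubated at 26 °C in the dark for 72 h, then 10 cotyledons were excised and treated. Incubation continued at 26 °C in the dark for 5 days. Roots were counted, with water-only controls, in triplicate.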

The subject of test [14] is Tobacco mosaic virus. The test can be described thus: Antiviral activity against Tobacco mosaic virus (TMV) inoculated in fresh tobacco leaf at 100 mg/L by half-leaf method. In short, it runs like this:
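Half-leaf method on tobacco leaves at the 5-6 growth stage. Leaves were inoculated with TMV by juice-leaf rubbing at 5.88 × 10-2 µg/mL and cut along the main vein. One half was immersed in test solution and the other in double distilled water for 20 min, then cultured at 25 °C for 72 h, in triplicate. Inhibition = 100(CK − A)/CK, from average lesion counts.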

The subject of test [15] is Brassica napus. The test can be described thus: Herbicidal activity against rape Brassica napus (oilseed rape) assessed as herbicidal damage at 1.5 kg/ha measured after preemergence treatment. Conditions: pre-emergence. In short, it runs like this:
as §2

For `CCC/C(NCC1CCOC1)=C(\C#N)C(=O)OCCOCC` (stereo unspecified), the inhibition at 50 µg/mL in test [1] was 41.1%; in test [3], 27.3%; in test [7], 21.1%; in test [8] it was 10.7%; in [9], 0%. In addition, the inhibition at 1500 g/ha in test [2] was 8.1%; in [4], 9.5%; in test [5], 0%; in test [6] it was 1%; in [10] it was 58.8%; in [11] it was 11.4%. Also, the inhibition at 1500 g/ha in test [12] and in test [15] was 0% throughout. Further, the Activity in test [13] was 5.4%; in test [14] it was 9.4%.

In the case of `CCOCCOC(=O)/C(C#N)=C(/C)NCc1ccco1`, the inhibition at 50 µg/mL in [1] was determined as 44.6%; in test [3] it was 22.7%; in test [7], 21.1%; in test [8], 0%; in [9], 46.7%. In addition, the inhibition at 1500 g/ha in test [2] turned out to be 32.3%; in test [4], 3.2%; in [5], 42.1%; in test [6], 17.2%; in test [10], 20.1%; in [11], 5.4%. Further, the values for the inhibition at 1500 g/ha in test [12] and in test [15] were 12% and 8.5%, respectively. For the same molecule, in test [13], the Activity is given as -0.6%.

On to `CCOCCOC(=O)/C(C#N)=C(/CC)NCc1ccco1`, for which the inhibition at 50 µg/mL in test [1] was 35.7%; in [3] it was 27.3%; in test [7] it was 21.1%; in test [8] it was 0%; in test [9] it was 20%. In addition, the inhibition at 1500 g/ha in test [2] was 22.6%; in test [4] it was 9.5%; in test [5], 12.1%; in [6], 27.3%; in [10], 47.9%; in [11], 35.9%. The inhibition at 1500 g/ha in test [12] amounted to 0%; in [15], 16.3%. Moreover, the Activity stood at 11.4% in test [13] and 13.3% in test [14].

As for `CCOCCOC(=O)/C(C#N)=C(/CC)NCc1ccoc1`, the inhibition at 50 µg/mL in [1] amounted to 35.7%; in test [3], 4.5%; in test [7], 26.3%; in test [8] it was 10.7%; in test [9], 33.3%. Also, the inhibition at 1500 g/ha in [2] stood at 23.3%; in test [4], 11.6%; in test [5], 0%; in test [6] it was 0%; in [10] it was 33.8%; in test [11], 0%. The inhibition at 1500 g/ha in test [12] is 2.3%; in [15], 0%. Also, the Activity in [13] is recorded as 23.4%.

`CCOCCOC(=O)/C(C#N)=C(/NCc1ccco1)SC`: the inhibition at 50 µg/mL worked out at 16.1% in test [1]; 22.7% in [3]; 15.8% in test [7]; 25% in [8]; 36.7% in [9]. Moreover, the inhibition at 1500 g/ha is 30.2% in test [2]; 10.5% in test [4]; 37.8% in test [5]; 13.1% in test [6]; 22.9% in test [10]; 18.6% in test [11]. Moreover, the results for the inhibition at 1500 g/ha in test [12] and in [15] were 0% and 20.7%, respectively. In addition, the Activity in [13] is listed as 14.4%.

With `CCC/C(NCc1ccco1)=C(\C#N)C(=O)OCCOCC`, the inhibition at 50 µg/mL in test [1] was found to be 3.6%; in test [3], 9.1%; in test [7], 13.2%; in [8], 10.7%; in test [9] it was 30%. For the same molecule, the inhibition at 1500 g/ha is 31.6% in test [2]; 0% in test [4]; 22.8% in test [5]; 1% in [6]; 22.9% in test [10]; 12.6% in test [11]. For the same molecule, the values for the inhibition at 1500 g/ha in test [12] and in test [15] were 0% and 30.7%, respectively. Further, the Activity in test [13] turned out to be 14.4%.

Regarding `CCOCCOC(=O)/C(C#N)=C(/NCC1CCCO1)SC` (stereo unspecified), the inhibition at 50 µg/mL was found to be 17.9% in [1]; 4.5% in [3]; 34.2% in test [7]; 0% in test [8]; 40% in test [9]. The inhibition at 1500 g/ha was determined as 37.8% in [2]; 9.5% in [4]; 35.7% in test [5]; 0% in test [6]; 47.5% in test [10]; 23.4% in test [11]. The inhibition at 1500 g/ha turned out to be 21.8% in [12] and 0% in [15]. For the same molecule, the Activity in test [13] is given as -0.6%.

Turning to `CCOCCOC(=O)/C(C#N)=C(/C)NCC1CCOC1` (stereo unspecified), the inhibition at 50 µg/mL in [1] amounted to 12.5%; in test [3], 27.3%; in test [7] it was 18.4%; in [8], 35.7%; in test [9], 0%. In addition, the inhibition at 1500 g/ha in test [2] was determined as 29.5%; in test [4] it was 12.6%; in test [5], 31.4%; in [6], 0%; in test [10], 52.3%; in test [11], 5.4%. Also, the inhibition at 1500 g/ha in [12] amounted to 7.5%; in test [15], 0%. For the same molecule, the Activity in test [13] was -6.6%.

As to `CCOCCOC(=O)/C(C#N)=C(\NCc1ccoc1)C(C)C`, the inhibition at 50 µg/mL in test [1] was 30.4%; in test [3] it was 22.7%; in [7] it was 13.2%; in test [8], 25%; in test [9], 0%. Further, the inhibition at 1500 g/ha stood at 27.4% in test [2]; 22.1% in [4]; 33.6% in test [5]; 0% in test [6]; 51.9% in test [10]; 13.2% in test [11]. The values for the inhibition at 1500 g/ha in test [12] and in test [15] were 10.5% and 0%, respectively. Besides, in [13], the Activity is given as 11.4%.

In the case of `CCOCCOC(=O)/C(C#N)=C(/NCC1CCOC1)SC` (stereo unspecified), the inhibition at 50 µg/mL worked out at 25% in test [1]; 27.3% in [3]; 21.1% in test [7]; 21.4% in test [8]; 0% in test [9]. For the same molecule, the inhibition at 1500 g/ha came to 43.3% in test [2]; 22.1% in test [4]; 5.7% in test [5]; 0% in test [6]; 50.5% in test [10]; 4.2% in test [11]. For the same molecule, the inhibition at 1500 g/ha in [12] and in test [15] was 0% each time. The Activity in test [13] is listed as -9.6%.

Regarding `CCOCCOC(=O)/C(C#N)=C(/C)NCc1ccoc1`, the inhibition at 50 µg/mL in test [1] stood at 44.6%; in test [3], 13.6%; in [7], 36.8%; in [8] it was 0%; in test [9] it was 33.3%. Besides, the inhibition at 1500 g/ha in [2] stood at 37.1%; in test [4] it was 21.1%; in test [5], 22.8%; in test [6], 0%; in [10], 49.8%; in test [11], 20.4%. Besides, the inhibition at 1500 g/ha in [12] was 6.8%; in [15], 0%. In addition, the Activity in test [13] is -18.6%.
